In ChEMBL document CHEMBL4190234, “Design, synthesis and anticancer activity of new monastrol analogues bearing 1,3,4-oxadiazole moiety” (Eur J Med Chem, 2017):

Legend:
[1] = tested on: DU-145; experiment: Growth inhibition of human DU145 cells at 10 uM incubated for 48 hrs by sulforhodamine B assay relative to control; format: functional; conditions: DU-145, 48 h, read-out: GI
Procedure, shortened: (§1)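 Single-dose screen at 10 μM final: cells in RPMI 1640, 5% FBS, 2 mM L-glutamine, plated 5,000–40,000/well, preincubated 24 h at 37°C, 5% CO2; drug 48 h; adherent cells fixed with 10% TCA, suspension cells with 16% TCA; SRB stain, absorbance 515 nm; percentage growth versus untreated control, with time-zero plates.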

[2] = tested on: MCF7; experiment: Growth inhibition of human MCF7 cells at 10 uM incubated for 48 hrs by sulforhodamine B assay relative to control; format: functional; conditions: MCF7, 48 h, read-out: GI; procedure, shortened: as §1
[3] = tested on: U-251; experiment: Growth inhibition of human U251 cells at 10 uM incubated for 48 hrs by sulforhodamine B assay relative to control; format: functional; conditions: U-251, 48 h, read-out: GI
Procedure, shortened: (§2)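 NCI single-dose screen: cells grown in RPMI 1640 with 5% FBS and 2 mM L-glutamine, plated at 5,000–40,000 cells/well and preincubated 24 h at 37 °C, 5% CO2. Compounds taken from DMSO stock and tested at final 10 µM for 48 h. Cells fixed with TCA, stained with 0.4% SRB, absorbance read at 515 nm. Percentage growth calculated against untreated controls; controls held DMSO at the same dilution.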

[4] = tested on: NCI-H23; experiment: Growth inhibition of human NCI-H23 cells at 10 uM incubated for 48 hrs by sulforhodamine B assay relative to control; format: functional; conditions: NCI-H23, 48 h, read-out: GI; procedure, shortened: as §1
[5] = tested on: HCT-15; experiment: Growth inhibition of human HCT15 cells at 10 uM incubated for 48 hrs by sulforhodamine B assay relative to control; format: functional; conditions: HCT-15, 48 h, read-out: GI; procedure, shortened: as §1
[6] = tested on: MOLT-4; experiment: Growth inhibition of human MOLT4 cells incubated for 24 hrs by MTT assay; format: functional, cell-based; conditions: MOLT-4, 24 h
[7] = tested on: OVCAR-8; experiment: Growth inhibition of human OVCAR8 cells at 10 uM incubated for 48 hrs by sulforhodamine B assay relative to control; format: functional; conditions: OVCAR-8, 48 h, read-out: GI; procedure, shortened: as §1
[8] = tested on: HCC 2998; experiment: Growth inhibition of human HCC2998 cells at 10 uM incubated for 48 hrs by sulforhodamine B assay relative to control; format: functional; conditions: HCC 2998, 48 h, read-out: GI; procedure, shortened: as §1
[9] = tested on: RXF 393; experiment: Growth inhibition of human RXF393 cells at 10 uM incubated for 48 hrs by sulforhodamine B assay relative to control; format: functional; conditions: RXF 393, 48 h, read-out: GI; procedure, shortened: as §1
[10] = tested on: 786-0; experiment: Growth inhibition of human 786-0 cells at 10 uM incubated for 48 hrs by sulforhodamine B assay relative to control; format: functional; conditions: 786-0, 48 h, read-out: GI; procedure, shortened: as §1
[11] = tested on: Hs-578T; experiment: Growth inhibition of human Hs 578T cells at 10 uM incubated for 48 hrs by sulforhodamine B assay relative to control; format: functional; conditions: read-out: GI; procedure, shortened: as §1
[12] = tested on: NCI-H522; experiment: Growth inhibition of human NCI-H522 cells at 10 uM incubated for 48 hrs by sulforhodamine B assay relative to control; format: functional; conditions: NCI-H522, 48 h, read-out: GI; procedure, shortened: as §1
[13] = tested on: SK-OV-3; experiment: Growth inhibition of human SKOV3 cells at 10 uM incubated for 48 hrs by sulforhodamine B assay relative to control; format: functional; conditions: SK-OV-3, 48 h, read-out: GI; procedure, shortened: as §2
[14] = tested on: KM12; experiment: Growth inhibition of human KM12 cells at 10 uM incubated for 48 hrs by sulforhodamine B assay relative to control; format: functional; conditions: KM12, 48 h, read-out: GI; procedure, shortened: as §1
[15] = tested on: LOX IMVI; experiment: Growth inhibition of human LOXIMVI cells at 10 uM incubated for 48 hrs by sulforhodamine B assay relative to control; format: functional; conditions: read-out: GI; procedure, shortened: as §1
[16] = tested on: A549; experiment: Growth inhibition of human A549/ATCC cells at 10 uM incubated for 48 hrs by sulforhodamine B assay relative to control; format: functional; conditions: A549, 48 h, read-out: GI; procedure, shortened: as §1
[17] = tested on: HOP-62; experiment: Growth inhibition of human HOP62 cells at 10 uM incubated for 48 hrs by sulforhodamine B assay relative to control; format: functional; conditions: HOP-62, 48 h, read-out: GI; procedure, shortened: as §1
[18] = tested on: HL-60(TB); experiment: Growth inhibition of human HL-60(TB) cells at 10 uM incubated for 48 hrs by sulforhodamine B assay relative to control; format: functional; conditions: HL-60, 48 h, read-out: GI
Procedure, shortened: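 Single dose of 10 µM in the NCI ~60-line panel. Cells grown in RPMI 1640 with 5% FBS and 2 mM L-glutamine, plated and pre-incubated 24 h, then exposed 48 h at 37°C under 5% CO2. Suspension cells fixed with TCA (16% final) and stained with sulforhodamine B, A515 read. Reported as percent growth versus untreated control and as GI%.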

[19] = tested on: MDA-MB-435; experiment: Growth inhibition of human MDA-MB-435 cells at 10 uM incubated for 48 hrs by sulforhodamine B assay relative to control; format: functional; conditions: MDA-MB-435, 48 h, read-out: GI; procedure, shortened: as §1
[20] = tested on: OVCAR-3; experiment: Growth inhibition of human OVCAR3 cells at 10 uM incubated for 48 hrs by sulforhodamine B assay relative to control; format: functional; conditions: OVCAR-3, 48 h, read-out: GI; procedure, shortened: as §1
[21] = tested on: SK-MEL-28; experiment: Growth inhibition of human SK-MEL-28 cells at 10 uM incubated for 48 hrs by sulforhodamine B assay relative to control; format: functional; conditions: SK-MEL-28, 48 h, read-out: GI; procedure, shortened: as §2
[22] = tested on: CCRF-CEM; experiment: Growth inhibition of human CCRF-CEM cells at 10 uM incubated for 48 hrs by sulforhodamine B assay relative to control; format: functional; conditions: read-out: GI; procedure, shortened: as §1
[23] = tested on: BT-549; experiment: Growth inhibition of human BT549 cells at 10 uM incubated for 48 hrs by sulforhodamine B assay relative to control; format: functional; conditions: BT-549, 48 h, read-out: GI; procedure, shortened: as §1
[24] = tested on: HT-29; experiment: Growth inhibition of human HT-29 cells at 10 uM incubated for 48 hrs by sulforhodamine B assay relative to control; format: functional; conditions: HT-29, 48 h, read-out: GI; procedure, shortened: as §1
[25] = tested on: TK-10; experiment: Growth inhibition of human TK10 cells at 10 uM incubated for 48 hrs by sulforhodamine B assay relative to control; format: functional; conditions: TK-10, 48 h, read-out: GI; procedure, shortened: as §2
[26] = tested on: SNB-19; experiment: Growth inhibition of human SNB19 cells at 10 uM incubated for 48 hrs by sulforhodamine B assay relative to control; format: functional; conditions: SNB-19, 48 h, read-out: GI; procedure, shortened: as §2
[27] = tested on: T47D; experiment: Growth inhibition of human T47D cells at 10 uM incubated for 48 hrs by sulforhodamine B assay relative to control; format: functional; conditions: read-out: GI; procedure, shortened: as §2
[28] = tested on: SK-MEL-5; experiment: Growth inhibition of human SK-MEL-5 cells at 10 uM incubated for 48 hrs by sulforhodamine B assay relative to control; format: functional; conditions: SK-MEL-5, 48 h, read-out: GI; procedure, shortened: as §2
[29] = tested on: UACC-62; experiment: Growth inhibition of human UACC62 cells at 10 uM incubated for 48 hrs by sulforhodamine B assay relative to control; format: functional; conditions: UACC-62, 48 h, read-out: GI; procedure, shortened: as §2
[30] = tested on: COLO 205; experiment: Growth inhibition of human COLO205 cells at 10 uM incubated for 48 hrs by sulforhodamine B assay relative to control; format: functional; conditions: COLO 205, 48 h, read-out: GI; procedure, shortened: as §1

| SMILES | inhibition of growth at 10 µM [1] [%] | inhibition of growth at 10 µM [2] [%] | inhibition of growth at 10 µM [3] [%] | inhibition of growth at 10 µM [4] [%] | inhibition of growth at 10 µM [5] [%] | IC50 [6] [µM] | inhibition of growth at 10 µM [7] [%] | inhibition of growth at 10 µM [8] [%] | inhibition of growth at 10 µM [9] [%] | inhibition of growth at 10 µM [10] [%] | inhibition of growth at 10 µM [11] [%] | inhibition of growth at 10 µM [12] [%] | inhibition of growth at 10 µM [13] [%] | inhibition of growth at 10 µM [14] [%] | inhibition of growth at 10 µM [15] [%] | inhibition of growth at 10 µM [16] [%] | inhibition of growth at 10 µM [17] [%] | inhibition of growth at 10 µM [18] [%] | inhibition of growth at 10 µM [19] [%] | inhibition of growth at 10 µM [20] [%] | also measured |
| --- | --- | --- | --- | --- | --- | --- | --- | --- | --- | --- | --- | --- | --- | --- | --- | --- | --- | --- | --- | --- | --- |
| CCOC(=O)C1=C(C)NC(SCc2nnc(-c3ccc(Cl)cc3)o2)=NC1c1ccc(Cl)cc1Cl (centres undefined) | 26.9 | 68 | 34.7 | 34 | 44.7 | 0.08 | 45.8 | 15.5 | 56.6 | 34.8 | 32.9 | 49.8 | < 10 | 36.6 | 41.7 | 46.5 | 17.5 | 106 | 31 | 37.2 | inhibition of growth at 10 µM [21]: < 10%; inhibition of growth at 10 µM [22]: 72.8%; inhibition of growth at 10 µM [23]: 10.3%; inhibition of growth at 10 µM [24]: 46.9%; inhibition of growth at 10 µM [25]: 20.6%; inhibition of growth at 10 µM [26]: 27.1%; inhibition of growth at 10 µM [27]: 52.6%; inhibition of growth at 10 µM [28]: 19.7%; inhibition of growth at 10 µM [29]: 48.4% |
| CCOC(=O)C1=C(C)NC(SCc2nnc(-c3ccc(Cl)cc3)o2)=NC1c1ccc(Br)cc1 (centres undefined) | 15.7 | 55.2 | 34.3 | 24.3 | 34.9 | 0.086 | 27.3 | < 10 | 25 | 15.1 | 12.9 | 32.4 | 18 | 24 | 25.1 | 37.6 | 13.1 | 77.5 | 34.9 | 22.5 | inhibition of growth at 10 µM [21]: 18.7%; inhibition of growth at 10 µM [22]: 56.6%; inhibition of growth at 10 µM [23]: 20.2%; inhibition of growth at 10 µM [24]: 21.3%; inhibition of growth at 10 µM [25]: 20.1%; inhibition of growth at 10 µM [26]: 28%; inhibition of growth at 10 µM [27]: 52%; inhibition of growth at 10 µM [28]: 48.6%; inhibition of growth at 10 µM [29]: 44.7%; inhibition of growth at 10 µM [30]: 22.4% |
